Experimental data from ChEMBL document CHEMBL1129264, “Mercaptoacyl dipeptides as orally active dual inhibitors of angiotensin-converting enzyme and neutral endopeptidase” (1996).

How the values were obtained:
Assay type in all cases: organism-based
[1] = biological target: T1, Angiotensin-converting enzyme (Rattus norvegicus) (UniProt P47820); assay: Compound was tested for plasma inhibition of Angiotensin I converting enzyme activity in the conscious rat. Expressed as Inhibition of AI pressor response at 1 hr at a dose of 13.3 mg/kg po; design: dose 13.3 mg/kg
T1 sequence (whole entry): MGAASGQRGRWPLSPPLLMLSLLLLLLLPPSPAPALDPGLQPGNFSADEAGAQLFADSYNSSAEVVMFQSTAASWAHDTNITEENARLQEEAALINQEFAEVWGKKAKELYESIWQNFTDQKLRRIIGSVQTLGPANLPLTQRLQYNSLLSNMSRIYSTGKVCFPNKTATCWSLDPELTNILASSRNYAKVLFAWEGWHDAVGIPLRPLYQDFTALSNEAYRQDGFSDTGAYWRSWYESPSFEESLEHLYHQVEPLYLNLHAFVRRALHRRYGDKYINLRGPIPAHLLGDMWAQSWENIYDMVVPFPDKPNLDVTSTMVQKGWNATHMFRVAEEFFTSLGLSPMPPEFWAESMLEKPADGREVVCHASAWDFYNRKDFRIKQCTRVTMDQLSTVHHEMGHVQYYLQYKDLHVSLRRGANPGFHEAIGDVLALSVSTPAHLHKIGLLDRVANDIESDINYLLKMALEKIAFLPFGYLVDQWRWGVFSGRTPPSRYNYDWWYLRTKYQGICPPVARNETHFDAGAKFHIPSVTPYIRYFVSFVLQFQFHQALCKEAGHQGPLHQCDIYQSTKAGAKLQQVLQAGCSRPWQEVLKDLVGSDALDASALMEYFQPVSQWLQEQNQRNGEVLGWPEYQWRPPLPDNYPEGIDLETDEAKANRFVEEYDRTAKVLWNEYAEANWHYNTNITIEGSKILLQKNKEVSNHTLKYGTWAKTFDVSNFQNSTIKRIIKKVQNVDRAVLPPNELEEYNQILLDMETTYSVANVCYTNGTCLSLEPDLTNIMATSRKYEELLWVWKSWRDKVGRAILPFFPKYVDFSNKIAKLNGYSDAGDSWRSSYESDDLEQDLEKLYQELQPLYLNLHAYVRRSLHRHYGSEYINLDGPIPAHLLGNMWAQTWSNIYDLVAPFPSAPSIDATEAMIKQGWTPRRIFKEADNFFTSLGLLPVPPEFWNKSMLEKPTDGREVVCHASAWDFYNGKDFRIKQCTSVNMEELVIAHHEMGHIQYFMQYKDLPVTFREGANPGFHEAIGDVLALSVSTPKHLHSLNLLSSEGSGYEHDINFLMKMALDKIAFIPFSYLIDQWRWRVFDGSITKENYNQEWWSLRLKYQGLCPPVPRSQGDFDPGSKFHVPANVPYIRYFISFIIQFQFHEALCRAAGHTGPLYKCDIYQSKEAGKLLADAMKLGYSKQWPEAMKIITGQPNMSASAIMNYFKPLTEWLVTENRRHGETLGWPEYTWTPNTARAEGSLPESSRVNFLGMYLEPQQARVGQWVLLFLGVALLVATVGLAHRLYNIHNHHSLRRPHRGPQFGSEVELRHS
In short: (§1)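 Male conscious normotensive Sprague-Dawley rats (275-390 g), given femoral arterial and venous catheters under methohexital sodium (75 mg/kg ip) anesthesia. Next day, pressor responses to three angiotensin-I challenges (300 ng/kg iv) recorded by direct arterial pressure. Compound then dosed orally, and AI challenge repeated at set times. Each post-dose response compared with the mean of the three baseline responses, giving % inhibition.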

[2] = biological target: T1, Angiotensin-converting enzyme (Rattus norvegicus); assay: Compound was tested for plasma inhibition of Angiotensin I converting enzyme activity in the conscious rat. Expressed as Inhibition of AI pressor response at 4 hr at a dose of 13.3 mg/kg po; design: dose 13.3 mg/kg
In short: (§2)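 Male conscious normotensive Sprague-Dawley rats (275-390 g), prepared under methohexital sodium (75 mg/kg ip) with femoral arterial and venous catheters. The next day, pressor responses to three angiotensin-I challenges (300 ng/kg iv) were recorded. Compound was then given orally and angiotensin-I challenges were repeated at set times. Percent inhibition is relative to the mean of the three baseline responses.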

[3] = biological target: T1, Angiotensin-converting enzyme (Rattus norvegicus); assay: Compound was tested for plasma inhibition of Angiotensin I converting enzyme activity in the conscious rat. Expressed as Inhibition of AI pressor response at 6 hr at a dose of 13.3 mg/kg po; design: dose 13.3 mg/kg; in short: as §2
[4] = biological target: T1, Angiotensin-converting enzyme (Rattus norvegicus); assay: Compound was tested for plasma inhibition of Angiotensin I converting enzyme activity in the conscious rat. Expressed as Inhibition of AI pressor response at 2 hr at a dose of 13.3 mg/kg po; design: dose 13.3 mg/kg; in short: as §1
[5] = biological target: T1, Angiotensin-converting enzyme (Rattus norvegicus); assay: Compound was tested for plasma inhibition of Angiotensin I converting enzymeb activity in the conscious rat. Expressed as Inhibition of AI pressor response at 4 hr at a dose of 12.8 mg/kg po; design: dose 12.8 mg/kg; in short: as §2
[6] = biological target: T1, Angiotensin-converting enzyme (Rattus norvegicus); assay: Compound was tested for plasma inhibition of Angiotensin I converting enzyme activity in the conscious rat. Expressed as Inhibition of AI pressor response at 2 hr at a dose of 12.8 mg/kg po; design: dose 12.8 mg/kg; in short: as §1
[7] = biological target: T1, Angiotensin-converting enzyme (Rattus norvegicus); assay: Compound was tested for plasma inhibition of Angiotensin I converting enzyme activity in the conscious rat. Expressed as Inhibition of AI pressor response at 6 hr at a dose of 12.8 mg/kg po; design: dose 12.8 mg/kg; in short: as §2
[8] = biological target: T1, Angiotensin-converting enzyme (Rattus norvegicus); assay: Compound was tested for plasma inhibition of Angiotensin I converting enzyme activity in the conscious rat. Expressed as Inhibition of AI pressor response at 1 hr at a dose of 12.8 mg/kg po; design: dose 12.8 mg/kg; in short: as §1
[9] = biological target: T1, Angiotensin-converting enzyme (Rattus norvegicus); assay: Compound was tested for plasma inhibition of Angiotensin I converting enzyme activity in the conscious rat. Expressed as Inhibition of AI pressor response at 2 hr at a dose of 13.8 mg/kg po; design: dose 13.8 mg/kg; in short: as §1
[10] = biological target: T1, Angiotensin-converting enzyme (Rattus norvegicus); assay: Compound was tested for plasma inhibition of Angiotensin I converting enzyme activity in the conscious rat. Expressed as Inhibition of AI pressor response at 1 hr at a dose of 13.8 mg/kg po; design: dose 13.8 mg/kg; in short: as §1
[11] = biological target: T1, Angiotensin-converting enzyme (Rattus norvegicus); assay: Compound was tested for plasma inhibition of Angiotensin I converting enzyme activity in the conscious rat. Expressed as Inhibition of AI pressor response at 4 hr at a dose of 13.8 mg/kg po; design: dose 13.8 mg/kg; in short: as §2
[12] = biological target: T1, Angiotensin-converting enzyme (Rattus norvegicus); assay: Compound was tested for plasma inhibition of Angiotensin I converting enzyme activity in the conscious rat. Expressed as Inhibition of AI pressor response at 6 hr at a dose of 13.8 mg/kg po; design: dose 13.8 mg/kg; in short: as §2
[13] = biological target: T1, Angiotensin-converting enzyme (Rattus norvegicus); assay: Compound was tested for plasma inhibition of Angiotensin I converting enzyme activity in the conscious rat. Expressed as Inhibition of AI pressor response at 2 hr at a dose of 12.4 mg/kg po; design: dose 12.4 mg/kg; in short: as §1
[14] = biological target: T1, Angiotensin-converting enzyme (Rattus norvegicus); assay: Compound was tested for plasma inhibition of ACE activity in the conscious rat. Expressed as Inhibition of AI pressor response at 1 hr at a dose of 12.4 mg/kg po; design: dose 12.4 mg/kg; in short: as §1
[15] = biological target: T1, Angiotensin-converting enzyme (Rattus norvegicus); assay: Compound was tested for plasma inhibition of Angiotensin I converting enzyme activity in the conscious rat. Expressed as Inhibition of AI pressor response at 4 hr at a dose of 12.4 mg/kg po; design: dose 12.4 mg/kg; in short: as §1
[16] = biological target: T1, Angiotensin-converting enzyme (Rattus norvegicus); assay: Compound was tested for plasma inhibition of Angiotensin I converting enzyme activity in the conscious rat. Expressed as Inhibition of AI pressor response at 6 hr at a dose of 12.4 mg/kg po; design: dose 12.4 mg/kg; in short: as §2
[17] = biological target: T1, Angiotensin-converting enzyme (Rattus norvegicus); assay: Compound was tested for plasma inhibition of Angiotensin I converting enzyme activity in the conscious rat. Expressed as Inhibition of AI pressor response at 2 hr at a dose of 13 mg/kg po; design: dose 13 mg/kg
In short: (§3)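 Male conscious normotensive Sprague-Dawley rats (275-390 g), fitted under methohexital (75 mg/kg ip) with femoral arterial and venous catheters for direct blood pressure. Next day, pressor responses to three angiotensin-I challenges (300 ng/kg iv) were recorded. Compound was then given po and AI challenge repeated at scheduled times. Each post-dose response was compared with the mean of the three initial responses.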

[18] = biological target: T1, Angiotensin-converting enzyme (Rattus norvegicus); assay: Compound was tested for plasma inhibition of Angiotensin I converting enzyme activity in the conscious rat. Expressed as Inhibition of AI pressor response at 6 hr at a dose of 13 mg/kg po; design: dose 13 mg/kg; in short: as §3
[19] = biological target: T1, Angiotensin-converting enzyme (Rattus norvegicus); assay: Compound was tested for plasma inhibition of Angiotensin I converting enzyme activity in the conscious rat. Expressed as Inhibition of AI pressor response at 1 hr at a dose of 13 mg/kg po; design: dose 13 mg/kg; in short: as §3
[20] = biological target: T1, Angiotensin-converting enzyme (Rattus norvegicus); assay: Compound was tested for plasma inhibition of Angiotensin I converting enzyme activity in the conscious rat. Expressed as Inhibition of AI pressor response at 4 hr at a dose of 13 mg/kg po; design: dose 13 mg/kg; in short: as §3

Work on CCOC(=O)[C@H](Cc1ccc(O)cc1)NC(=O)C1(NC(=O)[C@H](SC(=O)c2ccccn2)C(C)C)CCCC1 yielded an inhibition [1] of 10%, an inhibition [2] of 8% and an inhibition [3] of 12%. For the same compound, the inhibition [4] was 11%.

CCCCOC(=O)[C@H](Cc1ccc(O)cc1)NC(=O)C1(NC(=O)[C@H](SC(=O)CC)C(C)C)CCCC1 was tested, and the inhibition [5] was 56%, the inhibition [6] was 71% and the inhibition [7] was 39%. For the same compound, the inhibition [8] was 47%.

Work on CCOC(=O)[C@H](Cc1ccc(O)cc1)NC(=O)C1(NC(=O)[C@H](SC(=O)CN2CCOCC2)C(C)C)CCCC1 yielded an inhibition [9] of 60%, an inhibition [10] of 54% and an inhibition [11] of 40%. The inhibition [12] was 28%.

CCOC(=O)[C@H](Cc1ccc(OCC)cc1)NC(=O)C1(NC(=O)[C@H](SC(C)=O)C(C)C)CCCC1 gave an inhibition [13] of 76%, an inhibition [14] of 88% and an inhibition [15] of 73%. The inhibition [16] was 70%.

Work on CCOC(=O)[C@H](Cc1ccc(O)cc1)NC(=O)C1(NC(=O)[C@H](SC(=O)C2CCCC2)C(C)C)CCCC1 yielded an inhibition [17] of 33%, an inhibition [18] of 38% and an inhibition [19] of 34%. It also gave an inhibition [20] of 55%.
